This note sets out measurements from ChEMBL document CHEMBL1136577, “Synthesis of 6-formyl-pyridine-2-carboxylate derivatives and their telomerase inhibitory activities” (Bioorg Med Chem Lett, 2003).

The IC50 is the point on the concentration scale where inhibition reaches its midpoint. Low readings indicate greater potency, high ones weaker potency.

In assay [1] the target is Telomerase reverse transcriptase (Homo sapiens, UniProt O14746). As to the kind of experiment: In vitro inhibitory activity of compound against telomerase. The procedure, abridged:
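Telomerase activity was measured by TRAP assay. Extension products were resolved on 10% nondenaturing polyacrylamide gel, stained with SYBR Green, and band intensity quantified by image analysis. IC50 was derived from the reduction in product signal.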

The test system of the next assay is HL-60. As to the kind of experiment: In vitro antiproliferative activity of compound against HL-60 (human assay. Type of assay: functional, cell-based. In short, it runs like this:
(§1)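 Cells grown for 3 days with compound, then growth read by sulforhodamine B (SRB) staining. IC50 taken as the dose giving 50% growth inhibition of the cultured cells.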

The test system of a further assay is HEC-1B cell line. As to the kind of experiment: In vitro antiproliferative activity of compound against HEC-1-B (human endometrical caner ) cell line was determined by SRB assay. Type of assay: functional, cell-based. In short, it runs like this: as §1
(In SRB staining, fixed cells bind dye roughly in proportion to their protein.)

The next assay concerns CAKI-2. The assay can be described thus: In vitro antiproliferative activity of compound against Caki-2 (human renal caner ) cell line was determined by SRB assay. Type of assay: functional, cell-based. In short, it runs like this:
as §1

The subject of a further assay is A549. As to the kind of experiment: In vitro antiproliferative activity of compound against […] (human lung caner ) cell line was determined by SRB assay. In kind it is functional, cell-based. The procedure, abridged:
as §1

The test system of the next assay is HT-29. As to the kind of experiment: In vitro antiproliferative activity of compound against HT-29 (human colon caner ) cell line aws determined by SRB assay. In kind it is functional, cell-based. In short, it runs like this:
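Human tumour cell lines exposed to compound for 3 days, with growth measured by sulforhodamine B (SRB) staining. IC50 is the concentration that inhibits growth of 50% of the cultured cells.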

Chain of Telomerase reverse transcriptase (O14746 whole entry): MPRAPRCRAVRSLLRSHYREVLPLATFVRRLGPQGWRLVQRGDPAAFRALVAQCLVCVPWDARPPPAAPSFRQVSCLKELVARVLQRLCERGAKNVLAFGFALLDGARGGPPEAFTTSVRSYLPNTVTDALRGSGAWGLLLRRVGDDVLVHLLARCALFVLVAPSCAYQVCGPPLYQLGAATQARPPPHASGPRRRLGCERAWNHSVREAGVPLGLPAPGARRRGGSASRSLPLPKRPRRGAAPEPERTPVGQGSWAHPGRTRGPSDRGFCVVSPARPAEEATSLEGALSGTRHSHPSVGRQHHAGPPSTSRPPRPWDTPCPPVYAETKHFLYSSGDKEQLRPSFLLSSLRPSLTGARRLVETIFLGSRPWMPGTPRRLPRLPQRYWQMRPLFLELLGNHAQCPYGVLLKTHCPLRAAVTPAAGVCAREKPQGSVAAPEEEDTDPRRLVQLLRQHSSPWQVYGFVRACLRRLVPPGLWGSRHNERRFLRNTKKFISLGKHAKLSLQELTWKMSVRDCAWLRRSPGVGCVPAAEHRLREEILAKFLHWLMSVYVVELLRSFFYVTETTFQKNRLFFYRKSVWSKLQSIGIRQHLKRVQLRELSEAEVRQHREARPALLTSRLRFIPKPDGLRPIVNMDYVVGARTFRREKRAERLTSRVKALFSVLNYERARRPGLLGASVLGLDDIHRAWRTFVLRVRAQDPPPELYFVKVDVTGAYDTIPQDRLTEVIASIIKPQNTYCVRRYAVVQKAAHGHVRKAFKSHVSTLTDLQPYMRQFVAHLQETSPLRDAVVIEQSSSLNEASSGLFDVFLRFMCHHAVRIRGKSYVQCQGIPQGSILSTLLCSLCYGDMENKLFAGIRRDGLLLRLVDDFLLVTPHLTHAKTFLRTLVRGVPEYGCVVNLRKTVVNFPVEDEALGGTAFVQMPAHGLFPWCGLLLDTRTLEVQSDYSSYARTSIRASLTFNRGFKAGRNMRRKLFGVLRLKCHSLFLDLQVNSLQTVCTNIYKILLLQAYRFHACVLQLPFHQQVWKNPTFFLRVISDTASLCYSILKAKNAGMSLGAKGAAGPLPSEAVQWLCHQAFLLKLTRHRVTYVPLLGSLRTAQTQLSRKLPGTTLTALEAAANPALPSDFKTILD

As for `Cc1ccccc1SC(=O)c1cccc(C=O)n1`, the IC50 in assay [1] is greater than 100 µM.

For `O=Cc1cccc(C(=O)Sc2ccc(Cl)c(Cl)c2)n1`, the IC50 is 13 µM in the assay with HL-60; 24 µM in assay [1]; 56.4 µM in the assay on HEC-1B cell line; greater than 300 µM in the assay on CAKI-2; 56.9 µM with A549.

In turn, `CC(=O)Nc1ccc(SC(=O)c2cccc(C=O)n2)cc1` displayed a 50% inhibitory concentration (IC50) in assay [1] greater than 100 µM.

As to `O=Cc1cccc(C(=O)Sc2ccc(F)c(F)c2)n1`, in assay [1], the half-maximal inhibitory concentration (IC50) came to 69 µM.

In assay [1], `COc1ccccc1SC(=O)c1cccc(C=O)n1` came in with an IC50 greater than 100 µM.

As to `N#Cc1ccc(C=O)nc1SCc1c(Cl)cccc1Cl`, the 50% inhibitory concentration (IC50) with HL-60 is 26.7 µM; in assay [1], 77 µM; in the assay with HEC-1B cell line, 175 µM; in the assay with CAKI-2, greater than 300 µM; in the assay on A549, greater than 300 µM.

In assay [1], `O=Cc1cccc(C(=O)Sc2c(Cl)cc(Cl)cc2Cl)n1` gave a half-maximal inhibitory concentration (IC50) of 50 µM.

`Cc1ccc(SC(=O)c2cccc(C=O)n2)cc1`: the half-inhibitory concentration (IC50) in assay [1] is greater than 100 µM.

`Cc1cccc(SC(=O)c2cccc(C=O)n2)c1` had a half-maximal inhibitory concentration (IC50) in assay [1] of 76 µM.

In assay [1], `O=Cc1cccc(C(=O)Sc2ccc(F)cc2)n1` had a concentration for half-maximal inhibition (IC50) of 64 µM.

In assay [1], `O=Cc1cccc(C(=O)Sc2ccccc2Cl)n1` came in with a half-inhibitory concentration (IC50) of 84 µM.

Turning to `O=Cc1cccc(C(=O)Oc2ccc(Cl)c(Cl)c2)n1`, the IC50 in assay [1] is greater than 100 µM.

As for `O=Cc1cccc(C(=O)Sc2c(Cl)cccc2Cl)n1`, inhibition in assay [1] was half-maximal at 79 µM (IC50).

`COc1cccc(SC(=O)c2cccc(C=O)n2)c1` returned an IC50 in assay [1] of 76 µM.

On to `O=Cc1cccc(C(=O)Sc2cccc(Cl)c2)n1`, for which, in assay [1], the IC50 is 79 µM.

`O=Cc1cccc(C(=O)Sc2ccc([N+](=O)[O-])cc2)n1`: the midpoint of inhibition in assay [1], the IC50, lay at 75 µM.

`O=Cc1cccc(C(=O)Sc2ccc(Cl)cc2)n1` returned an IC50 in assay [1] of 33 µM.

The molecule `O=Cc1cccc(C(=O)Sc2cc(Cl)cc(Cl)c2)n1` registered a 50% inhibitory concentration (IC50) in assay [1] of 64 µM.

Consider `O=Cc1cccc(C(=O)Nc2ccc(Cl)c(Cl)c2)n1`, for which the IC50 in assay [1] is greater than 100 µM.

Consider `COc1ccc(SC(=O)c2cccc(C=O)n2)cc1`, for which the half-maximal inhibitory concentration (IC50) in assay [1] was 91 µM.

With `CC[C@@]1(O)C(=O)OCc2c1cc1n(c2=O)Cc2cc3ccccc3nc2-1` [CAMPTOTHECIN], the IC50 in the assay with HL-60 was found to be 0.066 µM; with HEC-1B cell line, 8.64 µM; in the assay with CAKI-2, 3.96 µM; in the assay on A549, 2.53 µM; in the assay on HT-29, 1.4 µM.

Regarding `O=Cc1cccc(C(=O)Sc2ccc(Br)cc2)n1`, the concentration for half-maximal inhibition (IC50) in assay [1] was determined as 56 µM.

The molecule `O=Cc1cccc(C(=O)Sc2cc(Cl)ccc2Cl)n1` registered a half-maximal inhibitory concentration (IC50) in assay [1] of 68 µM.
